An excerpt weighted towards active compounds, which were near 3.8% of everything screened.
KCNK3 block = human KCNK3 channel inhibition, primary screen. O14649. CHO-KCNK3 thallium flux, FluxOR fluorescence; active compounds read low. B-score at 10 µM. actives 0.84% (n = 340,000);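 active = B-score under library mean minus 4 SD, starting fluorescence ratio at most library mean plus 5 SD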;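 also: more negative B-score means stronger inhibition of thallium flux through KCNK3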
KCNQ1 pot = potentiates or activates the human KCNQ1 potassium channel. P51787. AID 2648. actives 0.35% (n = 310,000). B-score at 10 µM. CHO-K1 KCNQ1, thallium flux FluxOR fluorescence; active compounds read high;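 active = fluorescence ratio B-score, a plate-corrected score, at least three library SD, with initial intensity B-score within 5 SD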
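Medium – assay buffer, equal DMSO in all wells · Material – CHO-K1 cell line with stable KCNQ1 potassium channel expression · Signal – kinetic FluxOR thallium fluorescence, 10-s 1-Hz baseline, 110-s post-stimulus read · Compound – single concentration per compound, DMSO matched to controls · Schedule – 37 °C overnight plating, 90-min dark dye load, 20-min compound pretreatment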
KCNK9 block = inhibitors of human KCNK9 two-pore domain potassium channel. Q9NPC2. HEK293 KCNK9, FluxOR thallium flux fluorescence; active compounds read low. B-score at 10 µM. actives 1.2% (n = 310,000);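 active = ratio B-score over 3 SD below the library mean, with starting fluorescence within 5 SD of its mean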;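 also: negative B-score means less thallium flux so channel inhibition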
hERG rescue = hERG (human) protection from proarrhythmic block | Q12809 | actives 0.51% (n = 310,000) | CHO-hERG, FluxOR thallium flux, dofetilide IC70 present | activation (rescue from dofetilide block), less the hit threshold, % at 10 µM;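 active = activation above the mean of controls blocked by dofetilide plus 5 SD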;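 also: thallium influx through hERG after potassium depolarization seen as dye fluorescence rise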
Kir21 inh = inhibitors of mouse Kir2.1 inward-rectifier potassium channel; HEK293-Kir2.1, FluxOR thallium flux fluorescence; active compounds read low; P35561; B-score at 10 µM; AID 1672; actives 0.85% (n = 310,000);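 active = fluorescence ratio B-score at or below minus 3 SD of library scores, with starting-brightness B-score within 2 SD, cut at about -4.2 in these data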;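 also: channel flux triggered by added potassium and thallium sulfate stimulus; B-score of peak minus minimum fluorescence over baseline after thallium stimulus; more negative B-score means stronger Kir2.1 block with less thallium influx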
Target sequence (P35561 whole entry, looked up): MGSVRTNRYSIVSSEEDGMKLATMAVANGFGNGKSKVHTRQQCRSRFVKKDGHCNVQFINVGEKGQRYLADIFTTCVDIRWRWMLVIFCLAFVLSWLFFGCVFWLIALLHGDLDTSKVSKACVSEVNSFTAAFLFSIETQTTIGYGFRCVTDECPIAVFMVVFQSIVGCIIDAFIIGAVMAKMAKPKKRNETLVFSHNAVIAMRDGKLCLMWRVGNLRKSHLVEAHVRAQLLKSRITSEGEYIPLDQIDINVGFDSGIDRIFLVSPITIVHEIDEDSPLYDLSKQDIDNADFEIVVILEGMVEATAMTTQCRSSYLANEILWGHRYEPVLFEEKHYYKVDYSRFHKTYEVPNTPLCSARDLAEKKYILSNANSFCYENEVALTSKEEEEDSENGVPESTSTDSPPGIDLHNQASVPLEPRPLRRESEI
KCNQ1 inh = blocks the human KCNQ1 potassium channel; P51787; CHO-K1 KCNQ1, FluxOR thallium flux fluorescence; active compounds read high; B-score at 10 µM; actives 1.3% (n = 310,000); AID 2642;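 active = compounds whose thallium flux B-score, printed positive for inhibition, exceeds three library SD while starting fluorescence stays within three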;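 also: channel opened by potassium depolarization with thallium stimulus after 20 min compound exposure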
KCNK9 inh conf = human KCNK9 inhibitor confirmation. actives 43% (n = 4,900). HEK293 KCNK9 cells, FluxOR thallium flux fluorescence. inhibition, % at 10 µM. shares compounds with KCNK9 block;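 active = thallium signal inhibited by more than 5 SD of the compound-free buffer control wells, on both duplicate plates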
Kir2-1 spec = selectivity of KCNK9 modulators against mouse Kir2.1 | shares compounds with KCNK9 block | Kir2.1 cells, FluxOR thallium flux fluorescence | inhibition, % at 10 µM | actives 4% (n = 4,900) | AID 492993;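 active = thallium signal drop more than 5 SD beyond the mean of the no-compound control wells, seen in both duplicate plates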;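 also: signal is fluorescence rise after thallium addition divided by baseline fluorescence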
HEK293 Tl ctr = second counter-screen for KCNK9 modulators: effect in non-induced cells; shares compounds with KCNK9 block; AID 492997; inhibition, % at 10 µM; non-induced KCNK9-HEK293, FluxOR thallium flux; actives 40% (n = 4,900);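 active = thallium signal drop beyond 5 SD of the untreated control mean, on both duplicate plates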
Hits are given with their value; - = inactive; . = no result given.

SMILES | KCNK3 block | KCNQ1 pot | KCNK9 block | hERG rescue | Kir21 inh | KCNQ1 inh | KCNK9 inh conf | Kir2-1 spec | HEK293 Tl ctr
CCOc1ccc(/C(O)=C2/C(=O)C(=O)N(c3ncccn3)C2c2ccc(Cl)cc2)cc1 (stereo unspecified) | - | - | - | - | - | - | . | . | .
CN(C)CCC=C1c2ccccc2C=Cc2ccccc21 | - | . | . | . | . | . | . | . | .
NC(=O)c1sc(-c2ccsc2)cc1NS(=O)(=O)c1ccc(C(F)(F)F)cc1 | - | - | - | - | - | - | - | - | -
Cc1cc(C)cc(NC(=O)CN2CCc3cc4c(cc3C2C)OCCCO4)c1 (stereo unspecified) | - | - | - | - | - | - | - | - | -
COc1ccc(/C=N/NC(=O)c2nc(-c3ccccc3)cc(-c3ccccc3)n2)cc1OC | - | - | -9.73 | - | - | - | 31.0% | - | -
CN(C)CCn1c(=O)n(C2CCCCC2)c(=O)c2c3c(sc21)CCCCC3 | - | - | - | - | - | - | - | - | -
CCOc1ccc(NS(=O)(=O)c2ccc(C(=O)N3CCCCCC3)cc2)cc1 | - | - | - | - | - | - | - | - | -
CCOC(=O)C1(CCCc2ccccc2)CCN(C2CCSCC2)CC1 | - | - | - | - | - | - | - | - | -
CCc1ccc(-c2cc(C)no2)cc1S(=O)(=O)N1CCN(c2cc(C)ccc2C)CC1 | - | - | - | - | - | - | - | - | -
COC(=O)/C=C/c1ccccc1S(=O)(=O)N(Cc1ccccc1)Cc1ccco1 | - | - | -8.5 | - | - | - | 30% | - | 38%
CC1CCCCC1NC(=O)c1ccc(-n2cncn2)c([N+](=O)[O-])c1 (stereo unspecified) | - | - | - | - | - | - | . | . | .
COc1ccccc1Nc1nc(N)nc(CN2CCC(Cc3ccccc3)CC2)n1 | - | - | - | - | - | - | . | . | .
Cc1cccc(Nc2nc(NCc3ccco3)c3ccccc3n2)c1 | - | - | -8.1 | - | -14 | 10 | 49% | 86% | -
O=C(OC1CO[C@H]2O[C@@H]1[C@H](OC(=O)c1ccccc1)[C@H]2OC(=O)c1ccccc1)c1ccccc1 (stereo partly specified) | - | - | - | - | - | - | - | - | -
Cc1ccc(CO/N=C/c2c(O)cc(C)oc2=O)cc1 | - | - | - | - | - | - | . | . | .
Cc1nc(N)nc(N/N=C/c2c(F)cccc2Cl)n1 | - | - | - | - | - | - | . | . | .
COc1ccc(C(=O)CC(=O)C(=O)Nc2cc(C)ccc2C)cc1 | - | - | - | - | - | - | . | . | .
Cc1cccc(-c2noc(CN(C(=O)/C=C/c3ccccc3Cl)C(C)C)n2)c1 | - | - | - | - | - | - | . | . | .
Cc1cccc2sc(NC(=O)C3CCN(C(=O)c4ccco4)CC3)nc12 | - | - | - | - | - | - | . | . | .
S=c1[nH]nc(Cc2ccccc2)n1-c1cccc2ccccc12 | - | - | - | - | - | - | - | - | -
O=C(NCc1ccccc1)c1ccc(C(=O)N(C2CCCCC2)C2CCCCC2)cc1 | - | - | -8.95 | - | - | - | - | - | 32.0%
Cc1ccc(C)c(N2CCN(C(=O)CCNS(=O)(=O)c3ccc4c(c3)oc(=O)n4C)CC2)c1 | - | - | - | - | - | - | . | . | .
CN(C)CC/C=C1/c2ccc(F)cc2Sc2ccc(Cl)cc21 | - | - | - | - | -6.9 | - | - | 50% | -
Cc1ccc(C)c(-c2cc(C(=O)N/N=C/c3cccnc3)c3ccccc3n2)c1 | -9.95 | - | -12.9 | - | - | - | 53.5% | - | 31.5%
O=C(c1ccc2nccnc2c1)N1CCN(c2ccccc2)CC1 | - | - | - | - | - | - | . | . | .
SMILES | KCNK3 block | KCNQ1 pot | KCNK9 block | hERG rescue | Kir21 inh | KCNQ1 inh | KCNK9 inh conf | Kir2-1 spec | HEK293 Tl ctr
CCCC(=O)Nc1nc(C)c(-c2csc(Nc3ccccc3OC)n2)s1 | - | - | - | - | - | - | . | . | .
COc1ccc(S(=O)(=O)Nc2ccc(-c3ccc(N4CCCC4)nn3)cc2)cc1C | - | - | - | - | - | - | . | . | .
CSCCC(NS(=O)(=O)c1ccc(Cl)cc1)C(=O)OCc1c(Cl)cccc1Cl (stereo unspecified) | - | - | -9.2 | - | - | - | 35.5% | - | 36.0%
O=C(CSc1nnc(-c2ccncc2)n1Cc1ccco1)Nc1nc(-c2ccccc2)cs1 | - | - | - | - | - | - | . | . | .
COc1cc(OC)nc(Oc2ccccc2C(=O)Oc2ccc(F)cc2Cl)n1 | - | - | -9.1 | - | - | - | 59% | - | 39%
CC(C)CC(=O)C1CCCN(C(=O)c2ccc3oc(Cc4ccccc4)nc3c2)C1 (stereo unspecified) | - | - | - | - | - | - | - | - | -
CC1CCN(CC(=O)n2c3c(c4ccccc42)CCCC3)CC1 | - | - | - | - | - | - | - | - | -
CC(=O)Nc1cccc(NC(=O)c2ccc(C)c([N+](=O)[O-])c2)c1 | - | - | - | - | - | - | . | . | .
Cc1nn(Cc2ccc([N+](=O)[O-])cc2)c(=O)n1N(C)c1ncc(C(F)(F)F)cc1Cl | - | - | - | - | - | - | . | . | .
Cn1c(=O)[nH]c(=O)c2c1nc(Br)n2Cc1ccccc1F | - | - | - | - | - | - | - | - | -
O=C(COC(=O)c1ccc(Cl)c(S(=O)(=O)N2CCCCCC2)c1)Nc1ccccc1 | - | - | - | - | - | - | - | - | -
O=c1c(O)c(-c2ccccc2)oc2cc(O)cc(O)c12 | - | . | . | . | . | . | . | . | .
COc1cccc(N2C(=O)C3CCCN3C2=S)c1 (stereo unspecified) | - | - | - | - | - | - | . | . | .
Cc1ccc(N2C(=O)c3ccccc3C2O)nc1 (stereo unspecified) | . | - | - | - | - | - | . | . | .
CC1(C)Cc2cccc(OCC(=O)N3CCN(S(=O)(=O)c4ccc(F)cc4)CC3)c2O1 | - | - | - | - | - | - | . | . | .
CCOc1cc(CNc2ccc3c(c2)OCCO3)cc(Br)c1OC | - | - | - | - | - | - | - | - | -
O=C(CCN1C(=O)/C(=C/c2ccccc2Cl)SC1=S)NC1=NCCS1 | - | - | - | - | - | - | . | . | .
Cc1cc(C(=O)COC(=O)CCC(=O)c2ccc3c(c2)OCCO3)c(C)n1Cc1ccco1 | - | - | - | - | - | - | - | - | -
CC(C)N(Cc1nc(-c2ccccc2)no1)C(=O)CN1C(=O)c2ccccc2C1=O | - | - | - | - | - | - | . | . | .
COc1ccc(N2CC(C(=O)N[C@@H](CC(C)C)C(=O)NC3CCCC3)CC2=O)cc1 (stereo partly specified) | - | - | - | - | - | - | . | . | .
COc1ccc(OC)c(/C=N\NC(=O)c2cc3c(ccc4ccccc43)o2)c1 | - | - | - | - | - | - | . | . | .
